From ChEMBL document CHEMBL4385665, “Synthesis of N-arylindazole-3-carboxamide and N-benzoylindazole derivatives and their evaluation against α-MSH-stimulated melanogenesis” (Bioorg Med Chem Lett, 2019) come the findings set out here.

Assay [1] relates to B16. The assay is described as follows: Inhibition of alpha-MSH-stimulated melanogenesis in mouse B16 cells assessed as reduction in melanin production incubated for 3 days. In kind it is functional, cell-based. The settings on record: B16, 72 h. In a few lines: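 B16 melanoma cells stimulated with α-MSH (100nM) and incubated with test agent for three days. Melanin released into the culture medium was quantified by sample absorbance against a synthetic melanin standard, and IC50 values were derived from inhibition of melanin formation.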

Assay [2] relates to B16. The assay is described as follows: Potency index, ratio of IC50 for arbutin to IC50 for test compound for inhibition of alpha-MSH-stimulated melanogenesis in mouse B16 cells assessed as reduction in melanin production incubated for 3 days. In kind it is functional.

For `COc1ccc(NC(=O)c2n[nH]c3ccccc23)cc1`, the IC50 in assay [1] amounted to 20 µM. As for `COC(=O)c1ccc(NC(=O)c2n[nH]c3ccccc23)cc1`, the IC50 in assay [1] came to 69 µM. As for `COc1ccccc1NC(=O)c1n[nH]c2ccccc12`, the IC50 in assay [1] is 16 µM. Moreover, the “Ratio IC50” value in assay [2] is reported as 4.

Turning to `COc1cccc(NC(=O)c2n[nH]c3ccccc23)c1`, the IC50 in assay [1] came to 36 µM.

On to `Cc1cccc(NC(=O)c2n[nH]c3ccccc23)c1`, for which the IC50 in assay [1] is 15 µM. Still for that read-out and setting: then `Cc1ccc(NC(=O)c2n[nH]c3ccccc23)cc1`, with 38 µM; and `O=C(Nc1ccc(Cl)cc1)c1n[nH]c2ccccc12`, with 93 µM. Take `O=C(c1ccccc1Cl)n1ncc2cc([N+](=O)[O-])ccc21`: the IC50 in assay [1] turned out to be 7 µM. The “Ratio IC50” value in assay [2] was 9. `O=C(c1ccccc1)n1ncc2cc([N+](=O)[O-])ccc21`: in assay [1], the IC50 turned out to be 51 µM. Take `O=C(Nc1ccc(O)cc1)c1n[nH]c2ccccc12`: in assay [1], the IC50 is 18 µM. The same measure, in the same setting: the value for `O=C(Nc1ccccc1O)c1n[nH]c2ccccc12` was 21 µM. On the same count and under the same terms, then `O=C(Nc1cccc(O)c1)c1n[nH]c2ccccc12`, with 35 µM; and `O=C(c1ccccc1)n1ncc2cc([N+](=O)[O-])c(Br)cc21`, with 32 µM; and `Cc1cccc(C(=O)n2ncc3cc([N+](=O)[O-])c(Br)cc32)c1`, with 28 µM. Same read-out and setting: then `O=C(Cc1cccs1)n1ncc2cc([N+](=O)[O-])ccc21`, with 55 µM.

As for `O=C(c1ccccc1Cl)n1ncc2cc([N+](=O)[O-])c(Br)cc21`, in assay [1], the IC50 worked out at 25 µM. The “Ratio IC50” value in assay [2] is 4. On to `O=C(Nc1ccc(C(F)(F)F)cc1)c1n[nH]c2ccccc12`, for which the IC50 in assay [1] turned out to be 15 µM. For the same molecule, the “Ratio IC50” value in assay [2] stood at 4.

Consider `O=C(Nc1ccc(OC(F)(F)F)cc1)c1n[nH]c2ccccc12`, for which, in assay [1], the IC50 turned out to be 13 µM. The “Ratio IC50” value in assay [2] was found to be 5. Turning to `O=C(c1ccc(Cl)cc1)n1ncc2cc([N+](=O)[O-])ccc21`, the IC50 in assay [1] turned out to be 60 µM. Consider `Cc1cccc(C(=O)n2ncc3cc([N+](=O)[O-])ccc32)c1`, for which the IC50 in assay [1] came out at 77 µM. Regarding `O=C(Nc1ccccc1)c1n[nH]c2ccccc12`, the IC50 in assay [1] is 40 µM. Same read-out and setting: then `OC[C@H]1O[C@@H](Oc2ccc(O)cc2)[C@H](O)[C@@H](O)[C@@H]1O` [ARBUTIN], with 64 µM.

What is called IC50 is the concentration that inhibits the measured activity by half.
